Test results reported in the array DNA melting data of Ke et al. (doi:10.1101/2024.01.08.574731).

What was measured:
[1] = folding enthalpy; higher = less favourable; fluorescence melt of hairpins on a sequencing array, two-state fit; conditions: sodium 0.088 M
Procedure, shortened: (§1)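 Bootstrapped two-state fits yielded melting temperature and folding enthalpy for library hairpins. Cy3 fluorescence, with annealed Cy3 and quencher oligos, was imaged on a sequenced MiSeq flow cell in 50 mM Na-HEPES pH 8.0, 25 mM NaCl in 2.5 °C steps up to 60 °C, and normalised to pre-quench Cy3 and to control constructs. Four replicates were combined by inverse variance, and fitted temperatures were raised by 9.35 °C to match UV melts.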

[2] = melting temperature; fluorescence melt of hairpins on a sequencing array, two-state fit, raised by 9.35 °C to match UV melts; conditions: sodium 0.088 M
Procedure, shortened: as §1

Row | Sequence | folding enthalpy [1] | Tm [2]
1 | GGCCCCGAAAGGGAGGCC ((((((....)))..))) | -26.9 kcal/mol | 64.5 °C
2 | GCGTCGCGAAAGCTAAGC ((.(.((....)).).)) | -20.2 kcal/mol | 51.4 °C
3 | GATCATTATGATGATC ((((((....)))))) | -43.7 kcal/mol | 48.6 °C
4 | GGACGCGAAAGCGCATCC ((((((....)))..))) | -10.1 kcal/mol | 34.5 °C
5 | GATCCGCTGTCGGATC ((((((....)))))) | -42.1 kcal/mol | 57.8 °C
6 | GATCGGTTGCCGATC ((((((...)))))) | -28.6 kcal/mol | 59.1 °C
7 | GATCTGCTGCAGATC ((((((...)))))) | -41.4 kcal/mol | 50.4 °C
8 | GATCCGCCGTCGGATC ((((((....)))))) | -40.7 kcal/mol | 56.9 °C
9 | GCGAGCCGTCGC ((((....)))) | -20 kcal/mol | 52.7 °C
10 | GCCGGGCGAAAGCGCAGC ((.(.((....)).).)) | -13.2 kcal/mol | 43.3 °C
11 | GTCTCTACGAAAGTAGAC (((..(((....)))))) | -11.2 kcal/mol | 33.2 °C
12 | GCAACCGAAAGGTGTTGC ((((((....)))..))) | -19 kcal/mol | 50 °C
13 | GATCAGGCATCTGATC ((((((....)))))) | -45.1 kcal/mol | 55.6 °C
14 | GACTCACGAAAGTGGTC (((.(((....)))))) | -20 kcal/mol | 46.6 °C
15 | CGTGCGGAAACGCATACG ((((((....)))..))) | -15.4 kcal/mol | 44.9 °C
16 | CGGGCGGAAACGCAGCCG ((((((....)))..))) | -19.5 kcal/mol | 50.2 °C
17 | GCAGTTCGAAAGAATTGC (((.(((....))).))) | -38.5 kcal/mol | 52.6 °C
18 | GGATTTCGAAAGAACTCC (((.(((....))).))) | -29.4 kcal/mol | 38 °C
19 | GATCTAAGTCTAGATC ((((((....)))))) | -25.4 kcal/mol | 37.7 °C
20 | GATCCAACCTGGATC ((((((...)))))) | -31 kcal/mol | 50.4 °C
21 | GATCGACAGTTCGATC ((((((....)))))) | -44.4 kcal/mol | 49.2 °C
22 | GGCTACGGAAACGTAGTC (.(((((....))))).) | -28.9 kcal/mol | 53.6 °C
23 | GATCGGACGGCCGATC ((((((....)))))) | -45.5 kcal/mol | 59.3 °C
24 | GTTAGTCGAAAGACCAAC (((.(((....))).))) | -19.1 kcal/mol | 37 °C

Row | Sequence | folding enthalpy [1] | Tm [2]
25 | GGCCTACGAAAGTAGCC (((.(((....)))))) | -22.4 kcal/mol | 53.6 °C
26 | GATCGGGTTACCGATC ((((((....)))))) | -35.8 kcal/mol | 67.3 °C
27 | GATGTGGGAAACCGCATC ((((.((....)).)))) | -46.4 kcal/mol | 51.9 °C
28 | CGCTAACGGAAACGTGCG (((..(((....)))))) | -28.9 kcal/mol | 48 °C
29 | GAGCCCGGAAACAGGCTC (((((.(....).))))) | -39.4 kcal/mol | 51.5 °C
30 | GGTCGGCGAAAGCCACC (((.(((....)))))) | -14.8 kcal/mol | 55.3 °C
31 | GATCGTACCAACGATC ((((((....)))))) | -36.7 kcal/mol | 55.5 °C
32 | GGGGACGAAAGTCAACCC ((((((....)))..))) | -17.6 kcal/mol | 49 °C
33 | GATGATGGAAACATTATC (((.(((....))).))) | -30.4 kcal/mol | 35.5 °C
34 | GGCCGAGGAAACTCGACC ((.((((....)))).)) | -35 kcal/mol | 51.4 °C
35 | GTGAAAGGAAACTTTCAC (((((((....))))))) | -50.6 kcal/mol | 54.1 °C
36 | GATCAGATGCCTGATC ((((((....)))))) | -23.8 kcal/mol | 48.4 °C
37 | GATCCTAGCCAGGATC ((((((....)))))) | -40.2 kcal/mol | 52.1 °C
38 | GCACAGGCGAAAGCCTGC (((..(((....)))))) | -6.09 kcal/mol | 42.6 °C
39 | GCAATCACGAAAGTGTGC (((..(((....)))))) | -19.5 kcal/mol | 39.9 °C
40 | GATCCCAAGCGGGATC ((((((....)))))) | -32.5 kcal/mol | 60.6 °C
41 | GTGCTTCCGAAAGGACAC (((..(((....)))))) | -22.1 kcal/mol | 39.7 °C
42 | GCCTGGTCGAAAGACGGC (((..(((....)))))) | -25.3 kcal/mol | 52.2 °C
43 | GTGATCGGAAACGATTAC ((.((((....)))).)) | -24.4 kcal/mol | 48.2 °C
44 | GGGCCGGGAAACCAGCCC ((((.((....)).)))) | -49.3 kcal/mol | 54.3 °C
45 | GCACGCGAAAGCGCCTGC ((((((....)))..))) | -9.69 kcal/mol | 37.1 °C
46 | GCGCAGCGAAAGCTACGC (((.(((....))).))) | -35 kcal/mol | 53.5 °C
47 | GCGATGCGAAAGCATAGC ((.((((....)))).)) | -31.1 kcal/mol | 66.7 °C
48 | GATCTGAAAGCAGATC ((((((....)))))) | -26.4 kcal/mol | 42.1 °C

Row | Sequence | folding enthalpy [1] | Tm [2]
49 | GTTACCGGAAACGGCAAC (((.(((....))).))) | -24.6 kcal/mol | 44 °C
50 | GTGTTCCGAAAGGACAC (((.(((....)))))) | -32.8 kcal/mol | 53.8 °C
51 | GATTCACGAAAGTGGATC (((.(((....))).))) | -39.1 kcal/mol | 52.5 °C
52 | GTTGCCCGAAAGGGAAC (((.(((....)))))) | -15.6 kcal/mol | 47.6 °C
53 | TTCTGGAAACAGAA (((((....))))) | -15.6 kcal/mol | 35.4 °C
54 | GCGAACCTTCGC ((((....)))) | -24.2 kcal/mol | 50.3 °C
55 | GAATGTGAAAACATTC ((((((....)))))) | -35.2 kcal/mol | 51.3 °C
56 | GCCAGAGGAAACTCTGGC (((((((....))))))) | -44.8 kcal/mol | 69.1 °C
57 | GTGCTCGAAAGAGGCAC ((((((....))).))) | -24.7 kcal/mol | 55.2 °C
58 | GTGGTCGAAAGACAGCAC ((((((....)))..))) | -16.9 kcal/mol | 40.6 °C
59 | GATAGGCCGAAAGGCATC (((..(((....)))))) | -9.82 kcal/mol | 30.3 °C
60 | GATCAAGGAATTGATC ((((((....)))))) | -31.8 kcal/mol | 47.6 °C
61 | GGATGGGGAAACCCGTCC (((.(((....))).))) | -48.4 kcal/mol | 54.2 °C
62 | GTGGAACCGAAAGGTCAC (((..(((....)))))) | -21.9 kcal/mol | 42.3 °C
63 | GTTGATCGAAAGATAAAC (((.(((....))).))) | -25.1 kcal/mol | 40 °C
64 | GTATAAGAAATTATAC ((((((....)))))) | -14.5 kcal/mol | 29.6 °C
65 | GAATCTGGAAACAGGTTC (((.(((....))).))) | -31.5 kcal/mol | 44 °C
66 | CGCGGAACTATCCGCG ((((((....)))))) | -31.2 kcal/mol | 68.7 °C
67 | GCAATAGGAAACCATTGC (((((.(....).))))) | -28 kcal/mol | 39.2 °C
68 | GGAGAACCGAAAGGTTCC (((..(((....)))))) | -9.16 kcal/mol | 43.1 °C
69 | GCTGCGCCGAAAGGCAGC (((..(((....)))))) | -11.5 kcal/mol | 61.1 °C
70 | GGGTTCGGAAACGAACTC (.(((((....))))).) | -23.3 kcal/mol | 53.8 °C
71 | GCCTCTTCGAAAGAAGGC (((..(((....)))))) | -14.8 kcal/mol | 39.4 °C
72 | GATCAATGGTTTGATC ((((((....)))))) | -31.9 kcal/mol | 44.7 °C

Row | Sequence | folding enthalpy [1] | Tm [2]
73 | GCAGCCGAAAGGCTCTGC ((((((....)))..))) | -12.2 kcal/mol | 46.3 °C
74 | GATCTCAGGAGAGATC ((((((....)))))) | -34.7 kcal/mol | 50.8 °C
75 | GGAGCCGGAAACAGCTCC (((((.(....).))))) | -27.7 kcal/mol | 51.3 °C
76 | GACGCAGCGAAAGCTGTC (((..(((....)))))) | -7.32 kcal/mol | 33.5 °C
77 | GATCATACTATGATC ((((((...)))))) | -35.7 kcal/mol | 48.1 °C
78 | GGTTAGGCGAAAGCCACC (((..(((....)))))) | -12.5 kcal/mol | 42.9 °C
79 | GCTGGGCGAAAGCGCTGC ((.(.((....)).).)) | -31.7 kcal/mol | 60 °C
80 | GACACCGAAAGGTAGGTC ((((((....)))..))) | -20.2 kcal/mol | 38.7 °C
81 | CGATGCGGAAACGCCTCG (((.(((....))).))) | -40.4 kcal/mol | 48.1 °C
82 | GCACTCGGAAACGAGTAC (.(((((....))))).) | -13.6 kcal/mol | 44.1 °C
83 | GGTTGCCGAAAGGCACC (((.(((....)))))) | -14.5 kcal/mol | 59 °C
84 | GGTCGTCCGAAAGGAACC (((..(((....)))))) | -9.14 kcal/mol | 26.3 °C
85 | GAGGCTGGAAACAACCTC ((((.((....)).)))) | -29.2 kcal/mol | 41.8 °C
86 | GTCGAGGCGAAAGCCGAC (((..(((....)))))) | -9.98 kcal/mol | 51 °C
87 | GATCCCATGAGGGATC ((((((....)))))) | -30.3 kcal/mol | 61.4 °C
88 | GGTAACGAAAGTTACC ((((((....)))))) | -34.7 kcal/mol | 64.1 °C
89 | GATCTAGCCGTAGATC ((((((....)))))) | -31.2 kcal/mol | 44.5 °C
90 | GGTGCACGAAAGTGAACC (((.(((....))).))) | -35.3 kcal/mol | 61.4 °C
91 | GATCTCATGCGAGATC ((((((....)))))) | -48.3 kcal/mol | 52.1 °C
92 | GGTTCGCGAAAGCGACC (((.(((....)))))) | -14.9 kcal/mol | 61.7 °C
93 | GCGAATATCGC ((((...)))) | -16.6 kcal/mol | 46.5 °C
